Test results from ChEMBL document CHEMBL1131039, “Styrylquinoline derivatives: a new class of potent HIV-1 integrase inhibitors that block HIV-1 replication in CEM cells” (J Med Chem, 1998).

What was measured:
[1] = target: T1, Human immunodeficiency virus type 1 integrase (Human immunodeficiency virus 1, UniProt Q7ZJM1); assay: HIV integrase inhibitory potency was evaluated as IC50 on 3' processing of target DNA.
[2] = target: T1, Human immunodeficiency virus type 1 integrase; assay: In vitro anti-HIV integrase activity against integration (strand transfer) of target plasmid.
CCRF-CEM [3] = assay: Cytotoxicity (TC50) was measured by MTT transformation assay; type: functional; details: Homo sapiens, read-out: TC50 (the source's name)
CCRF-CEM [4] = assay: (§1) Cytotoxicity (TC90) was measured by MTT transformation assay; type: functional; details: Homo sapiens
CCRF-CEM [5] = assay: Antiviral activity was measured as IC25 by calculating amount of virus present in CEM cells by beta-galactosidase assay.; type: functional; details: Homo sapiens
Procedure, shortened: (§2)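 HIV-1 PLN4-3 (cell-free virus from CEM transfection) infection of CEM cells (RPMI-1640, 10% FCS), triplicate wells. Virus removed at 2 h, compounds in DMSO added in fresh medium at increasing concentrations. Supernatants taken at 72 h and used to infect HeLaCD4+-β-gal (P4) cells for 24 h. Lysate incubated with CPRG for 1 h, read at 570 nm. Average of three experiments.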

CCRF-CEM [6] = assay: Antiviral activity was measured as IC50 by calculating amount of virus present in CEM cells by P4 infection; type: functional, cell-based; details: Homo sapiens; procedure, shortened: as §2
CCRF-CEM [7] = assay: as §1; type: functional, Homo sapiens
CCRF-CEM [8] = assay: Toxicity was measured by MTT assay after 120 hours at 100 uM; type: functional, Homo sapiens
Procedure, shortened: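 Infected CEM cells exposed to compounds at 100 μM; viability assessed 120 h after infection by MTT transformation assay (formazan solubilized in SDS/HCl, absorbance at 570 nm).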

CCRF-CEM [9] = assay: Toxicity was measured by MTT assay after 72 hours at 100 uM; type: functional, Homo sapiens
Procedure, shortened: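 Infected CEM cells exposed to compounds (in DMSO) at 100 μM; viability after 72 h by MTT. MTT (7.5 mg/mL in phosphate buffer) added per well, 4 h at 37 °C under CO2. Formazan dissolved in 10% SDS, 10 mM HCl, absorbance at 570 nm. Average of three experiments.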

CCRF-CEM [10] = assay: Antiviral activity was measured as IC90 by calculating amount of virus present in CEM cells by P4 infection; type: functional; details: Homo sapiens; procedure, shortened: as §2
[11] = tested on: Human immunodeficiency virus 1; assay: Effect upon disintegration catalyzed by the deletion mutant; type: functional
CCRF-CEM [12] = assay: Antiviral activity was measured as IC50 by calculating amount of virus present in CEM cells by beta-galactosidase assay.; type: functional, cell-based; details: Homo sapiens; procedure, shortened: as §2
CCRF-CEM [13] = assay: Antiviral activity was measured as IC90 by calculating amount of virus present in CEM cells by beta-galactosidase assay.; type: functional; details: Homo sapiens; procedure, shortened: as §2
[14] = target: T1, Human immunodeficiency virus type 1 integrase; assay: In vitro anti-HIV integrase activity against 3' processing of target plasmid.
Procedure, shortened: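 Buffer: 20 mM Tris pH 7.2, 30 mM NaCl, 10% glycerol, 10 mM DTT, 0.01% NP40 and 10 mM MnCl2. Compounds were tested over a concentration range, and IC50 was taken for inhibition of 3'-processing.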

CCRF-CEM [15] = assay: Antiviral activity was measured as IC50 by calculating amount of virus present in CEM cells by P24 ELISA test; type: functional, cell-based; details: Homo sapiens
Procedure, shortened: (§3)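 Same CEM/HIV-1 PLN4-3 infection scheme: virus washed off after 2 h, compound in DMSO added in fresh medium, supernatants harvested 72 h post-infection. Viral load measured as virion-associated p24 antigen by ELISA in the culture supernatants.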

CCRF-CEM [16] = assay: Antiviral activity was measured as IC90 by calculating amount of virus present in CEM cells by P24 ELISA test; type: functional; details: Homo sapiens; procedure, shortened: as §3

T1 sequence (Q7ZJM1 whole entry): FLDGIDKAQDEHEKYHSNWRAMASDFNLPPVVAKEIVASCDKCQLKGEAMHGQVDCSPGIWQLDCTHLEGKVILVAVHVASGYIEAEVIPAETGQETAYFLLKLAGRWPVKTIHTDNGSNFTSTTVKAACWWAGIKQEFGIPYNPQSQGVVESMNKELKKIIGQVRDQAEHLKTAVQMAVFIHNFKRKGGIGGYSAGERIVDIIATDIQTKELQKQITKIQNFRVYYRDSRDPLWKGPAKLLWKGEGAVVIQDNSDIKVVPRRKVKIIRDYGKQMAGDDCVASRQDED

Compound: CC(=O)Oc1cccc2ccc(/C=C/c3ccccc3)nc12
- IC50 [1]: > 100 µM
- IC50 [2]: > 100 µM

Compound: Oc1ccc(/C=C/c2ccc3ccccc3n2)cc1O
- CC50 (CCRF-CEM [3]): 12.3 µM
- TC90 (CCRF-CEM [4]): 100 µM
- IC50 [1]: > 100 µM

Compound: CC(=O)Oc1ccc(/C=C/c2ccc3cccc(OC(C)=O)c3n2)cc1OC(C)=O
- IC50 [1]: > 100 µM
- IC50 [2]: > 100 µM

Compound: O=C(O)c1ccc2ccc(/C=C/c3ccc(O)c(O)c3)nc2c1O
- IC25 (CCRF-CEM [5]): 0.46 µM
- IC50 (CCRF-CEM [6]): 1.3 µM
- TC90 (CCRF-CEM [7]): >100 µM
- Toxicity (CCRF-CEM [8]): <10%
- Toxicity (CCRF-CEM [9]): 0%
- IC90 (CCRF-CEM [10]): 12.3 µM
- IC50 [11]: 0.9 µM
- IC50 [1]: 2.4 µM
- IC50 [2]: 1 µM

Compound: Nc1cccc2ccc(/C=C/c3ccc(O)c(O)c3)nc12
- IC50 [1]: > 100 µM
- IC50 [2]: > 100 µM

Compound: Cc1ccc2cccc(OC(=O)/C=C/c3ccc(O)c(O)c3)c2n1
- IC50 [1]: > 100 µM
- IC50 [2]: > 100 µM

Compound: N#Cc1ccc2ccc(/C=C/c3ccc(O)c(O)c3)nc2c1O
- TC90 (CCRF-CEM [7]): 56.3 µM
- CC50 (CCRF-CEM [3]): 6.2 µM
- IC50 ([11]; Human immunodeficiency virus 1): 3.6 µM
- IC50 [1]: 3 µM

Compound: O=C(O)c1ccc2ccc(/C=C/c3cc(O)c(O)c(O)c3)nc2c1O [listing 1 of 2 here]
- IC25 (CCRF-CEM [5]): 0.4 µM
- IC50 (CCRF-CEM [12]): 1.2 µM
- TC90 (CCRF-CEM [7]): 93.3 µM
- Toxicity (CCRF-CEM [9]): 100%
- CC50 (CCRF-CEM [3]): 10.7 µM
- IC90 (CCRF-CEM [13]): 10.7 µM
- IC50 ([11]; Human immunodeficiency virus 1): 0.24 µM
- IC50 [1]: 0.3 µM
- IC50 [2]: 0.4 µM

Compound: O=C(O)c1cc(/C=C/c2ccc3ccc(C(=O)O)c(O)c3n2)ccc1O
- IC25 (CCRF-CEM [5]): 20.9 µM
- IC50 (CCRF-CEM [12]): 62 µM
- TC90 (CCRF-CEM [7]): >100 µM
- Toxicity (CCRF-CEM [8]): 0%
- Toxicity (CCRF-CEM [9]): 0%
- CC50 (CCRF-CEM [3]): > 100 µM
- IC90 (CCRF-CEM [13]): > 100 µM
- IC50 ([11]; Human immunodeficiency virus 1): 0.6 µM
- IC50 [1]: 2.7 µM
- IC50 [2]: 0.6 µM

Compound: Oc1cccc2ccc(/C=C/c3ccc4cccc(O)c4n3)nc12
- IC50 [1]: > 100 µM

Compound: Cc1ccc2cccc(O)c2n1 [8-HYDROXY QUINALDINE]
- IC50 [14]: > 100 µM
- IC50 [2]: > 100 µM

Compound: O=C([O-])c1ccc2ccc(/C=C/c3ccc(O)c(O)c3)nc2c1O.[Na+]
- IC50 (CCRF-CEM [15]): 20 µM
- TC90 (CCRF-CEM [7]): >100 µM
- Toxicity (CCRF-CEM [9]): 0%
- CC50 (CCRF-CEM [3]): > 100 µM
- IC90 (CCRF-CEM [16]): > 100 µM
- IC50 ([11]; Human immunodeficiency virus 1): 0.7 µM
- IC50 [1]: 0.8 µM

Compound: O=[N+]([O-])c1cccc2ccc(/C=C/c3ccc(O)c(O)c3)nc12
- IC50 [1]: > 100 µM
- IC50 [2]: > 100 µM

Compound: Oc1ccc(/C=C/c2ccc3ccc(/C=C/c4ccc(O)c(O)c4)c(O)c3n2)cc1O
- IC50 [1]: 2.2 µM
- IC50 [2]: 3.4 µM

Compound: O=C(O)c1ccc2ccc(/C=C/c3ccc(O)cc3O)nc2c1O
- IC25 (CCRF-CEM [5]): 26.3 µM
- IC50 (CCRF-CEM [12]): 79.8 µM
- TC90 (CCRF-CEM [7]): >100 µM
- Toxicity (CCRF-CEM [8]): <10%
- Toxicity (CCRF-CEM [9]): 0%
- CC50 (CCRF-CEM [3]): > 100 µM
- IC90 (CCRF-CEM [13]): > 100 µM
- IC50 ([11]; Human immunodeficiency virus 1): 2.5 µM
- IC50 [1]: 3.7 µM
- IC50 [2]: 2.8 µM

Compound: COc1ccc(/C=C/C(=O)Oc2cccc3ccc(C)nc23)cc1OC
- IC50 [1]: > 100 µM
- IC50 [2]: > 100 µM

Compound: Cc1ccc2ccc(C(=O)O)c(O)c2n1
- IC25 (CCRF-CEM [5]): > 100 µM
- IC50 (CCRF-CEM [12]): > 100 µM
- TC90 (CCRF-CEM [7]): >100 µM
- Toxicity (CCRF-CEM [9]): 0%
- CC50 (CCRF-CEM [3]): > 100 µM
- IC90 (CCRF-CEM [13]): > 100 µM
- IC50 [1]: > 100 µM
- IC50 [2]: 114 µM

Compound: Oc1ccc(/C=C/c2ccc3cccc(O)c3n2)cc1O
- IC25 (CCRF-CEM [5]): 1.2 µM
- IC50 (CCRF-CEM [12]): 3.6 µM
- TC90 (CCRF-CEM [7]): 71 µM
- Toxicity (CCRF-CEM [9]): 99%
- CC50 (CCRF-CEM [3]): 8.1 µM
- IC50 ([11]; Human immunodeficiency virus 1): 2.5 µM
- IC50 [1]: 7.4 µM
- IC50 [2]: 2.4 µM

Compound: O=C(O)c1ccc2ccc(/C=C/c3cc(O)c(O)c(O)c3)nc2c1O [listing 2 of 2 here]
- IC50 [1]: 0.26 µM

Compound: Oc1cccc2ccc(/C=C/c3ccccc3)nc12
- CC50 (CCRF-CEM [3]): 50.1 µM
- TC90 (CCRF-CEM [4]): > 100 µM
- IC50 [1]: > 100 µM
- IC50 [2]: > 100 µM
